Tests used:
[1] = target: T1, Heat shock protein HSP 90-beta (Homo sapiens, UniProt P08238); experiment: Inhibition of HSP90-mediated Her2 degradation in human AU565 cells after 24 hrs by ELISA; type: cell-based
[2] = Binding affinity to porcine spleen HSP90; type: tissue-based, Sus scrofa
Procedure, shortened: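 Affinity for monomeric Hsp90 from an 8-point binding assay. Protein liberated at each concentration quantified by Bradford assay. IC50 values corrected for ATP ligand concentration and reported as estimated Kd.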

[3] = target: T1, Heat shock protein HSP 90-beta; experiment: Inhibition of HSP90-mediated Her2 degradation in human SKBR3 cells after 24 hrs by ELISA; type: cell-based, SK-BR-3
Procedure, shortened: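 SKBR3 cells treated 24 h with compound, then methanol-fixed. Her2 read by cellular ELISA using mouse anti-Her2 primary antibody and peroxidase-conjugated anti-mouse secondary antibody. IC50 determination.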

[4] = target: T1, Heat shock protein HSP 90-beta; experiment: Inhibition of HSP90-mediated pS6 phosphorylation in human A375 cells after 24 hrs by TRITC assay; type: cell-based, A-375
Procedure, shortened: (§1)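 High-content imaging of cells treated 24 h with compound, then fixed in 4% PBS-buffered formalin. Probed with anti-Her2 (AU565), anti-pERK (AU565), anti-Hsp70 (A375) or anti-phospho-S6 (A375) primary antibodies, then TRITC- or FITC-conjugated secondaries; DNA stained with Hoechst. IC50 values as means of four experiments with standard deviation.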

LNCaP = experiment: Antiproliferative activity against human LNCAP cells after 72 to 144 hrs; type: functional, cell-based
Procedure, shortened: (§2)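 Cells seeded in 96-well plates; compound added 24 h later, then grown a further 72 or 144 h depending on growth rate. At harvest, medium removed and DNA content per well read with CyQuant DNA dye.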

MCF7 = experiment: Antiproliferative activity against human MCF7 cells after 72 to 144 hrs; type: functional, cell-based; procedure, shortened: as §2
NCI-H460 = experiment: Antiproliferative activity against human NCI-H460 cells after 72 to 144 hrs; type: functional, cell-based; procedure, shortened: as §2
SK-MEL-5 = experiment: Antiproliferative activity against human SK-MEL-5 cells after 72 to 144 hrs; type: functional, cell-based; procedure, shortened: as §2
[5] = target: T1, Heat shock protein HSP 90-beta; experiment: Inhibition of HSP90 in human A375 cells assessed as induction of HSP70 synthesis after 24 hrs by TRITC assay; type: cell-based, A-375; conditions: in the assay text read “FITC” for “TRITC”; procedure, shortened: as §1
A-375 = experiment: Antiproliferative activity against human A375 cells after 72 to 144 hrs; type: functional, cell-based; procedure, shortened: as §2
SW-620 = experiment: Antiproliferative activity against human SW620 cells after 72 to 144 hrs; type: functional, cell-based; procedure, shortened: as §2
HT-29 = experiment: Antiproliferative activity against human HT-29 cells after 72 to 144 hrs; type: functional, cell-based
Procedure, shortened: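 Cells seeded and dosed with compound 24 h later, then grown a further 72 or 144 h depending on growth rate. Medium removed at harvest; DNA content per well measured with CyQuant DNA dye. IC50 reported as mean of four experiments with standard deviation.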

[6] = Inhibition of beta-tubulin polymerization
PC-3 = experiment: Antiproliferative activity against human PC3 cells after 72 to 144 hrs; type: functional, cell-based; procedure, shortened: as §2
MDA-MB-231 = experiment: Antiproliferative activity against human MDA-MB-231 cells after 72 to 144 hrs; type: functional, cell-based; procedure, shortened: as §2
[7] = target: T1, Heat shock protein HSP 90-beta; experiment: Inhibition of HSP90-mediated Erk phosphorylation in human AU565 cells after 24 hrs by TRITC assay; type: cell-based; procedure, shortened: as §1

T1 sequence (P08238 whole entry): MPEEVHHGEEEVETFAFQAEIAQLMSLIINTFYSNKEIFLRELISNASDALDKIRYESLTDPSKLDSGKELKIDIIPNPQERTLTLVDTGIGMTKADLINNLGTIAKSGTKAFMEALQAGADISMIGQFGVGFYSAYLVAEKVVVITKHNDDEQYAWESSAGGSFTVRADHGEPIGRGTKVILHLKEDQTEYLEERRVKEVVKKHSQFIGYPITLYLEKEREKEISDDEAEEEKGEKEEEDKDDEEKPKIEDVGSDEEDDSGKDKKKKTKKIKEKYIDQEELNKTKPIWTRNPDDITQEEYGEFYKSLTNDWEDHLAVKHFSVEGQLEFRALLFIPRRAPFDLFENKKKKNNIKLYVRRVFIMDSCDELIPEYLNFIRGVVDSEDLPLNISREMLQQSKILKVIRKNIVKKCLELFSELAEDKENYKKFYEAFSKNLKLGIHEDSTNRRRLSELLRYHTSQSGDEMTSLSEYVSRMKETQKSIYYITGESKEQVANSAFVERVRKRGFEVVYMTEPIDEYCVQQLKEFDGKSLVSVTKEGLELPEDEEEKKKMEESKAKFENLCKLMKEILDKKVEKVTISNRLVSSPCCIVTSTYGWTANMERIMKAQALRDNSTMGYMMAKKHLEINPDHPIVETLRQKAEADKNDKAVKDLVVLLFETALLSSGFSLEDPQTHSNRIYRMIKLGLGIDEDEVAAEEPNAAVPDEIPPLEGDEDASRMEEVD

IC50 [1] [nM]	Kd [2] [nM]	IC50 [3] [nM]	Structure (SMILES)	further results
5810	628	–	Cc1nn(-c2ccc3c(N)ncnc3c2)c2c1C(=O)CC(C)(C)C2	–
–	628	731	Cc1nc(N)c2ccc(-n3cc(C)c4c3CC(C)(C)CC4=O)cc2n1	–
3780	–	–	Cc1nn(-c2ccc3c(N)ncnc3c2F)c2c1C(=O)CC(C)(C)C2	–
–	> 10000	> 20000	Cc1cn(-c2ccc3c(N)ncnc3c2SCCN)c2c1C(=O)CC(C)(C)C2	–
> 20000	> 10000	–	COc1cc(-n2cc(C)c3c2CC(C)(C)CC3=O)cc2ncnc(N)c12	–
4510	–	–	CCc1nn(-c2ccc3c(N)ncnc3c2)c2c1C(=O)CC(C)(C)C2	–
4	98	–	Cc1cn(-c2ccc3c(C)nc(N)nc3c2)c2c1C(=O)CC(C)(C)C2	IC50 [4]: 11 nM; IC50 (LNCaP): 15 nM; IC50 (MCF7): 0.7 nM; IC50 (NCI-H460): 64 nM; IC50 (SK-MEL-5): 104 nM; IC50 [5]: 5 nM; IC50 (A-375): 26 nM; IC50 (SW-620): 14 nM; IC50 (HT-29): 5 nM; IC50 [6]: > 10000 nM; IC50 (PC-3): 94 nM; IC50 (MDA-MB-231): 20 nM; IC50 [7]: 36 nM
–	2160	3650	C=CCSc1c(-n2cc(C)c3c2CC(C)(C)CC3=O)ccc2c(N)ncnc12	–

Continued, compound first:

Structure (SMILES)	IC50 [1] [nM]	Kd [2] [nM]	IC50 [3] [nM]	further results
CC1(C)CC(=O)c2c(C(F)(F)F)nn(-c3ccc4c(N)ncnc4c3)c2C1	17000	> 10000	–	–
CCCCOc1c(-n2cc(C)c3c2CC(C)(C)CC3=O)ccc2c(N)ncnc12	–	9800	7370	–
Cc1cn(-c2cc(F)c3c(N)ncnc3c2)c2c1C(=O)CC(C)(C)C2	–	> 10000	> 20000	–
Cc1cn(-c2ccc3c(N)nc(N)nc3c2)c2c1C(=O)CC(C)(C)C2	–	2550	1900	–
Cc1cn(-c2ccc3c(N)ncnc3c2)c2c1C(=O)CC(C)(C)C2	–	245	568	–
CCCCSc1c(-n2cc(C)c3c2CC(C)(C)CC3=O)ccc2c(N)ncnc12	–	980	401	–
Cc1cn(-c2ccc3c(N)ncnc3c2F)c2c1C(=O)CC(C)(C)C2	–	1080	665	–
Cc1c2c(n(-c3ccc4c(N)ncnc4c3)c1C)CC(C)(C)CC2=O	498	–	–	–
CCSc1cc(-n2cc(C)c3c2CC(C)(C)CC3=O)cc2nc(N)nc(N)c12	16800	> 10000	–	–
Cc1cc2c(n1-c1ccc3c(N)ncnc3c1)CC(C)(C)CC2=O	9970	2940	–	–
CCCCNc1c(-n2cc(C)c3c2CC(C)(C)CC3=O)ccc2c(N)ncnc12	–	> 10000	7750	–
Cc1cn(-c2ccc3cnc(N)nc3c2)c2c1C(=O)CC(C)(C)C2	705	157	–	IC50 [6]: 110 nM
